This note sets out measurements from ChEMBL document CHEMBL1137260, “Design and biological evaluation of novel tubulin inhibitors as antimitotic agents using a pharmacophore binding model with tubulin” (J Med Chem, 2006).

One assay relates to SNU-398. As to the kind of experiment: Cell cycle arrest in SNU398 cells by accumulation at G2/M phase at 500 nM. It is filed as functional, Homo sapiens.
Conditions: not given
Summed up: (§1)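 SNU-398 hepatoma cells (5 × 10⁵) seeded, grown 24 h, then 48 h with compound or carrier alone. Harvested, PBS-washed twice, stained with a cell cycle analysis kit, analysed by flow cytometry; cell cycle phase percentages estimated, G2/M fraction reported.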
On to `CC(=O)Nc1ccc(C(=O)/C=C/c2ccccn2)cc1`, for which the Activity was determined as 37.1%.
The same measure, in the same setting: next, `O=C(/C=C/c1ccccn1)c1ccc(NC(=O)c2ccco2)cc1`: 36.3%.
The same measure, in the same setting: the figure for `CN(C)CC(=O)Nc1ccc(C(=O)/C=C/c2ccccn2)cc1` is 32.7%.

The subject of another assay is SNU-398. Kind of assay: Cell cycle arrest in SNU398 cells by accumulation at G2/M phase at 5000 nM. It is filed as functional, Homo sapiens.
Conditions: not given
Summed up:
as §1
With `CC(=O)Nc1ccc(C(=O)/C=C/c2ccccn2)cc1`, the Activity turned out to be 43.3%.
The same measure, in the same setting: next, `O=C(/C=C/c1ccccn1)c1ccc(NC(=O)c2ccco2)cc1`: 46.6%.
`CN(C)CC(=O)Nc1ccc(C(=O)/C=C/c2ccccn2)cc1` showed an Activity of 43%.

The subject of a further assay is SNU-398. Kind of assay: Cell cycle arrest in SNU398 cells by accumulation at G2/M phase at 50 nM. The class given is functional, Homo sapiens.
Conditions: not given
Summed up: as §1
In the case of `CC(=O)Nc1ccc(C(=O)/C=C/c2ccccn2)cc1`, the Activity turned out to be 37.7%.
The molecule `O=C(/C=C/c1ccccn1)c1ccc(NC(=O)c2ccco2)cc1` registered an Activity of 36.3%.
Still for that read-out and setting: the figure for `CN(C)CC(=O)Nc1ccc(C(=O)/C=C/c2ccccn2)cc1` is 31.9%.

In a further assay the test system is HEK-293T. As to the kind of experiment: Antiproliferative activity against human 293T cells after 48 hrs. It is filed as functional, cell-based.
Conditions: not given
Summed up:
(§2)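 Cells kept in DMEM with 10% FBS/glutamine/antibiotics, 37 °C, 5% CO2; 2 × 10⁴ cells seeded, after 24 h exposed to compounds (0.01–100 µM) for 48 h. Part of the supernatant was removed, CellTiter 96 Aqueous reagent added, 2 h further incubation at 37 °C, absorbance at 490 nm read; IC50 derived. Huh7 is a hepatoma line, 293T renal epithelial.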
The IC50 is the concentration that inhibits the measured activity by half. Higher therefore signals weaker potency in that assay. Regarding `O=C(/C=C/c1cccc2ccccc12)c1ccc(NC(=O)c2cccs2)cc1`, the 50% inhibitory concentration (IC50) is more than 100 µM.
The same measure, in the same setting: next, `O=C(/C=C/c1ccccn1)c1ccccc1` [WR-190433]: 13.8 µM; `CC(=O)Nc1ccc(C(=O)/C=C/c2ccccn2)cc1`: 13.7 µM; `CCOc1ccc(C(C)(C)C(=O)Nc2ccc(C(=O)/C=C/c3ccccn3)cc2)cc1`: more than 100 µM.
On the same count and under the same terms, the figure for `O=C(/C=C/c1ccccn1)c1ccc(NC(=O)c2ccco2)cc1` is 9.8 µM; for `CN(C)CC(=O)Nc1ccc(C(=O)/C=C/c2ccccn2)cc1` it is 8.2 µM.

A further assay concerns the target Tubulin. As to the kind of experiment: Inhibition of tubulin polymerization. It is filed as protein-complex assay, Homo sapiens.
Conditions: not given
In short, it runs like this: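 Tubulin polymerization kit used; components added to wells at 0 °C with 340 nm baselines, then assembly followed at 0 °C and 37 °C and measured turbidimetrically. Compounds tested at 0, 3, 10 and 30 µM; IC50 calculated from the polymerization data.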
`O=C(/C=C/c1ccccn1)c1ccccc1` [WR-190433] had an IC50 of more than 30 µM.
Still for that read-out and setting: next, `CC(=O)Nc1ccc(C(=O)/C=C/c2ccccn2)cc1`: 15.7 µM; `CN(C)CC(=O)Nc1ccc(C(=O)/C=C/c2ccccn2)cc1`: 19.8 µM.

The subject of a further assay is Huh-7. Kind of assay: Antiproliferative activity against human Huh7 cells after 48 hrs. It is filed as functional, cell-based. Particulars: Huh-7, 48 h. Summed up:
as §2
Molecule `O=C(/C=C/c1cccc2ccccc12)c1ccc(NC(=O)c2cccs2)cc1` had an IC50 of more than 100 µM.
The same measure, in the same setting: the figure for `O=C(/C=C/c1ccccn1)c1ccccc1` [WR-190433] is 14.3 µM; for `CC(=O)Nc1ccc(C(=O)/C=C/c2ccccn2)cc1` it is 9.6 µM; for `CCOc1ccc(C(C)(C)C(=O)Nc2ccc(C(=O)/C=C/c3ccccn3)cc2)cc1` it is more than 100 µM.
The molecule `O=C(/C=C/c1ccccn1)c1ccc(NC(=O)c2ccco2)cc1` showed an IC50 of 9.9 µM.
Same read-out and setting: next, `CN(C)CC(=O)Nc1ccc(C(=O)/C=C/c2ccccn2)cc1`: 8.4 µM.
